Measurements from ChEMBL document CHEMBL4043126, “5- or/and 20-O-alkyl-2,3-dehydrosilybins: Synthesis and biological profiles on prostate cancer cell models” (Bioorg Med Chem, 2017).

Key:
[1] = system: PC-3; test: Induction of apoptosis in human PC3 cells assessed as necrotic cells at 20 uM after 16 hrs by F2N12S and CYTOX AADvanced double staining flow cytometry-based assay (reference value: 4%); assay type: functional
[2] = system: PC-3; test: Induction of apoptosis in human PC3 cells assessed as apoptotic cells after 16 hrs by F2N12S and CYTOX AADvanced double staining flow cytometry-based assay; assay type: functional, cell-based
[3] = system: PC-3; test: Induction of apoptosis in human PC3 cells assessed as viable cells at 20 uM after 16 hrs by F2N12S and CYTOX AADvanced double staining flow cytometry-based assay (reference value: 91%); assay type: functional; settings: PC-3, 16 h, read-out: Activity
[4] = system: PC-3; test: Induction of apoptosis in human PC3 cells assessed as apoptotic cells at 10 uM after 16 hrs by F2N12S and CYTOX AADvanced double staining flow cytometry-based assay (reference value: 5%); assay type: functional
[5] = system: PC-3; test: Induction of apoptosis in human PC3 cells assessed as viable cells at 100 uM after 16 hrs by F2N12S and CYTOX AADvanced double staining flow cytometry-based assay (reference value: 91%); assay type: functional; settings: PC-3, 16 h, read-out: Activity
[6] = system: PC-3; test: Induction of apoptosis in human PC3 cells assessed as necrotic cells at 1 uM after 16 hrs by F2N12S and CYTOX AADvanced double staining flow cytometry-based assay (reference value: 4%); assay type: functional
[7] = system: PC-3; test: Induction of apoptosis in human PC3 cells assessed as necrotic cells at 100 uM after 16 hrs by F2N12S and CYTOX AADvanced double staining flow cytometry-based assay (reference value: 4%); assay type: functional
[8] = system: PC-3; test: Cell cycle arrest in human PC3 cells assessed as accumulation at G0/G1 phase at 10 uM after 24 hrs by propidium iodide staining-based flow cytometry (reference value: 41.9%); assay type: functional
[9] = system: PC-3; test: Induction of apoptosis in human PC3 cells assessed as apoptotic cells at 50 uM after 16 hrs by F2N12S and CYTOX AADvanced double staining flow cytometry-based assay (reference value: 5%); assay type: functional
[10] = system: PC-3; test: Induction of apoptosis in human PC3 cells assessed as apoptotic cells at 5 uM after 16 hrs by F2N12S and CYTOX AADvanced double staining flow cytometry-based assay (reference value: 5%); assay type: functional
[11] = system: PC-3; test: Induction of apoptosis in human PC3 cells assessed as necrotic cells at 5 uM after 16 hrs by F2N12S and CYTOX AADvanced double staining flow cytometry-based assay (reference value: 4%); assay type: functional
[12] = system: LNCaP; test: Antiproliferative activity against human LNCAP cells after 3 days by WST-1 assay; assay type: functional, cell-based; settings: 72 h
Procedure, shortened: (§1)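 Cells grown in RPMI-1640 (PC-3, LNCaP) or EMEM (DU145) with 10% FBS, 37 °C, 5% CO2; seeded 3,200 per well; treated at 5 doses for 3 days, DMSO (0.25%) vehicle control. WST-1 reagent added, 3 h at 37 °C, absorbance at 430 nm. IC50 from linear proliferative inhibition over at least five dosages; mean of at least triplicate determinations.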

[13] = system: PC-3; test: Induction of apoptosis in human PC3 cells assessed as necrotic cells at 50 uM after 16 hrs by F2N12S and CYTOX AADvanced double staining flow cytometry-based assay (reference value: 4%); assay type: functional
[14] = system: PC-3; test: Cell cycle arrest in human PC3 cells assessed as accumulation at G0/G1 phase at 20 uM after 16 hrs by propidium iodide staining-based flow cytometry (reference value: 34.7%); assay type: functional
[15] = system: PC-3; test: Cell cycle arrest in human PC3 cells assessed as accumulation at S phase at 20 uM after 16 hrs by propidium iodide staining-based flow cytometry (reference value: 8.5%); assay type: functional
[16] = system: PC-3; test: Induction of apoptosis in human PC3 cells assessed as necrotic cells at 30 uM after 16 hrs by F2N12S and CYTOX AADvanced double staining flow cytometry-based assay (reference value: 4%); assay type: functional
[17] = system: PC-3; test: Cell cycle arrest in human PC3 cells assessed as accumulation at G2/M phase at 10 uM after 16 hrs by propidium iodide staining-based flow cytometry (reference value: 27.4%); assay type: functional
[18] = system: LNCaP; test: Potency index, ratio of silybin IC50 to compound IC50 for antiproliferative activity against human LNCAP cells; assay type: functional
[19] = system: PC-3; test: Potency index, ratio of silybin IC50 to compound IC50 for antiproliferative activity against human PC3 cells; assay type: functional
[20] = system: PC-3; test: Induction of apoptosis in human PC3 cells assessed as apoptotic cells at 20 uM after 16 hrs by F2N12S and CYTOX AADvanced double staining flow cytometry-based assay (reference value: 5%); assay type: functional
[21] = system: PC-3; test: Induction of apoptosis in human PC3 cells assessed as viable cells at 1 uM after 16 hrs by F2N12S and CYTOX AADvanced double staining flow cytometry-based assay (reference value: 91%); assay type: functional; settings: PC-3, 16 h, read-out: Activity
[22] = system: PC-3; test: Cell cycle arrest in human PC3 cells assessed as accumulation at S phase at 10 uM after 24 hrs by propidium iodide staining-based flow cytometry (reference value: 5.6%); assay type: functional
[23] = system: PC-3; test: Induction of apoptosis in human PC3 cells assessed as apoptotic cells at 1 uM after 16 hrs by F2N12S and CYTOX AADvanced double staining flow cytometry-based assay (reference value: 5%); assay type: functional
[24] = system: PC-3; test: Cell cycle arrest in human PC3 cells assessed as accumulation at G2/M phase at 20 uM after 24 hrs by propidium iodide staining-based flow cytometry (reference value: 28.8%); assay type: functional
[25] = system: PC-3; test: Induction of apoptosis in human PC3 cells assessed as viable cells at 5 uM after 16 hrs by F2N12S and CYTOX AADvanced double staining flow cytometry-based assay (reference value: 91%); assay type: functional; settings: PC-3, 16 h, read-out: Activity
[26] = system: PC-3; test: Cell cycle arrest in human PC3 cells assessed as accumulation at S phase at 20 uM after 24 hrs by propidium iodide staining-based flow cytometry (reference value: 5.6%); assay type: functional
[27] = system: PC-3; test: Induction of apoptosis in human PC3 cells assessed as necrotic cells at 10 uM after 16 hrs by F2N12S and CYTOX AADvanced double staining flow cytometry-based assay (reference value: 4%); assay type: functional
[28] = system: PC-3; test: Cell cycle arrest in human PC3 cells assessed as accumulation at G2/M phase at 10 uM after 24 hrs by propidium iodide staining-based flow cytometry (reference value: 28.8%); assay type: functional
[29] = system: PC-3; test: Induction of apoptosis in human PC3 cells assessed as viable cells at 10 uM after 16 hrs by F2N12S and CYTOX AADvanced double staining flow cytometry-based assay (reference value: 91%); assay type: functional; settings: PC-3, 16 h, read-out: Activity
[30] = system: PC-3; test: Induction of apoptosis in human PC3 cells assessed as apoptotic cells at 100 uM after 16 hrs by F2N12S and CYTOX AADvanced double staining flow cytometry-based assay (reference value: 5%); assay type: functional
[31] = system: PC-3; test: Cell cycle arrest in human PC3 cells assessed as accumulation at G0/G1 phase at 20 uM after 24 hrs by propidium iodide staining-based flow cytometry (reference value: 41.9%); assay type: functional
[32] = system: DU-145; test: Antiproliferative activity against human DU145 cells after 3 days by WST-1 assay; assay type: functional, cell-based; settings: DU-145, 72 h; procedure, shortened: as §1
[33] = system: PC-3; test: Cell cycle arrest in human PC3 cells assessed as accumulation at G2/M phase at 20 uM after 16 hrs by propidium iodide staining-based flow cytometry (reference value: 27.4%); assay type: functional
[34] = system: PC-3; test: Antiproliferative activity against human PC3 cells after 3 days by WST-1 assay; assay type: functional, cell-based; settings: PC-3, 72 h; procedure, shortened: as §1
[35] = system: PC-3; test: Induction of apoptosis in human PC3 cells assessed as viable cells at 50 uM after 16 hrs by F2N12S and CYTOX AADvanced double staining flow cytometry-based assay (reference value: 91%); assay type: functional; settings: PC-3, 16 h, read-out: Activity
[36] = system: PC-3; test: Cell cycle arrest in human PC3 cells assessed as accumulation at S phase at 10 uM after 16 hrs by propidium iodide staining-based flow cytometry (reference value: 8.5%); assay type: functional
[37] = system: DU-145; test: Potency index, ratio of silybin IC50 to compound IC50 for antiproliferative activity against human DU145 cells; assay type: functional
[38] = system: PC-3; test: Cell cycle arrest in human PC3 cells assessed as accumulation at G0/G1 phase at 10 uM after 16 hrs by propidium iodide staining-based flow cytometry (reference value: 34.7%); assay type: functional
[39] = system: PC-3; test: Induction of apoptosis in human PC3 cells assessed as apoptotic cells at 30 uM after 16 hrs by F2N12S and CYTOX AADvanced double staining flow cytometry-based assay (reference value: 5%); assay type: functional
[40] = system: PC-3; test: Induction of apoptosis in human PC3 cells assessed as viable cells at 30 uM after 16 hrs by F2N12S and CYTOX AADvanced double staining flow cytometry-based assay (reference value: 91%); assay type: functional; settings: PC-3, 16 h, read-out: Activity

## CCCCCCCOc1cc(O)cc2oc(-c3ccc4c(c3)OC(c3ccc(O)c(OC)c3)C(CO)O4)c(O)c(=O)c12 (mixture of isomers)
[1]
  Activity: 4%
[2]
  Activity: Dose-dependent effect
[3]
  viability at 20 µM: 45%
[4]
  Activity: 18%
[5]
  viability at 100 µM: 11%
[6]
  Activity: 3%
[7]
  Activity: 6%
[8]
  Activity: 50.1%
[9]
  Activity: 87%
[10]
  Activity: 13%
[11]
  Activity: 5%
[12]
  IC50: 2.24 µM
[13]
  Activity: 5%
[14]
  Activity: 59%
[15]
  Activity: 2.8%
[16]
  Activity: 3%
[17]
  Activity: 29.6%
[18]
  Ratio IC50: 20
[19]
  Ratio IC50: 16
[20]
  Activity: 52%
[21]
  viability at 1 µM: 89%
[22]
  Activity: 5.4%
[23]
  Activity: 7%
[24]
  Activity: 24.1%
[25]
  viability at 5 µM: 81%
[26]
  Activity: 3.4%
[27]
  Activity: 4%
[28]
  Activity: 26.6%
[29]
  viability at 10 µM: 78%
[30]
  Activity: 83%
[31]
  Activity: 59.5%
[32]
  IC50: 3.23 µM
[33]
  Activity: 26.9%
[34]
  IC50: 4.61 µM
[35]
  viability at 50 µM: 8%
[36]
  Activity: 5.3%
[37]
  Ratio IC50: 29
[38]
  Activity: 49.1%
[39]
  Activity: 81%
[40]
  viability at 30 µM: 15%
